Measured values reported in ChEMBL document CHEMBL2440094, “Thiazolidinone-peptide hybrids as dengue virus protease inhibitors with antiviral activity in cell culture” (J Med Chem, 2013).
Activity calls are given as the source filed them. The rule behind the calls is not given here.

Assays:
[1] = system: Dengue virus; experiment: Inhibition of Dengue virus NS2B-NS3 protease expressed in Escherichia coli BL 21 (DE3) using Abz-Nle-Lys-Arg-Arg-Ser-3-(NO2)Tyr as substrate at 50 uM after 15 mins
[2] = target: Prothrombin (Homo sapiens) (UniProt P00734); experiment: Inhibition of thrombin (unknown origin) using Boc-Val-Pro-Arg-AMC as substrate at 25 uM after 10 mins by continuous fluorimetric assay
Outline: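 Thrombin (10 nM) preincubated 15 min with inhibitor (25 μM final) in 50 mM Tris-HCl pH 7.5, 150 mM NaCl, 0.05% Tween 20. Boc-Val-Pro-Arg-AMC then added to 50 μM (Km 16 μM). Fluorescence (ex 355 nm, em 460 nm) followed for 10 min as slope. Triplicate; percent inhibition versus no-inhibitor control.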

[3] = system: West Nile virus; experiment: Inhibition of West Nile virus NS2B-NS3 protease expressed in Escherichia coli BL 21 (DE3) using Abz-Gly-Leu-Lys-Arg-Gly-Gly-3-(NO2)Tyr as substrate at 50 uM after 15 mins
[4] = Permeability of the compound by PAMPA; assay type: ADME; details: read-out: permeability
Outline: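 PAMPA with precoated trilayer lipid/oil/lipid membranes, donor wells holding 200 μM compound in PBS pH 7.4 (2% DMSO final), in triplicate. Incubated 5 h at room temperature. Donor and acceptor concentrations determined by UV plate reader or HPLC-UV against calibration curves. Pe and mass retention R calculated.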

[5] = system: dengue virus type 2; experiment: Antiviral activity against Dengue virus 2 infected in human Huh-7 cells assessed as inhibition of viral replication after 48 hrs by luciferase reporter gene assay; assay type: functional, organism-based; details: Huh-7, 48 h
Outline: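 Huh-7 cells seeded 5000/well, incubated overnight at 37 °C, then given compound (1.56–50 μM final, 2-fold series in DMEM with 10% FCS). Dengue 2 renilla luciferase reporter virus (MOI 10) added 4 h later. After 48 h at 37 °C, cells lysed and renilla luminescence read with coelenterazine. At least four wells per concentration, expressed relative to DMSO control. EC50 by nonlinear regression.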

SMILES | inhibition [1] [%] | inhibition [2] | inhibition [3] | Papp [4] [×10⁻⁶ cm/s] | EC50 [5] [µM]
CCCC[C@H](NC(=O)[C@H](CCCNC(=N)N)NC(=O)[C@H](CCCNC(=N)N)NC(=O)c1ccc(/C=C2\SC(=O)N(Cc3ccccc3)C2=O)cc1)C(N)=O | 92.7 | 13.7% | 74% |  | 
CCCC[C@@H](NC(=O)[C@@H](CCCCN)NC(=O)[C@@H](CCCNC(=N)N)NC(=O)c1ccc(/C=C2\SC(=O)N(Cc3ccccc3)C2=O)cc1)C(N)=O | 73.9 | 11.1% | 47.5% | 0.29 | 
CCCC[C@H](NC(=O)[C@H](CCCCN)NC(=O)[C@H](CCCNC(=N)N)NC(=O)c1ccc(/C=C2\SC(=O)N(c3ccc(C)cc3)C2=O)cc1)C(N)=O | 93.8 | 13.8% | 42.4% | 0.66 | 
CCCC[C@H](NC(=O)c1ccc(/C=C2\SC(=O)N(Cc3ccccc3)C2=O)cc1)C(=O)N[C@@H](CCCCN)C(=O)N[C@@H](CCCNC(=N)N)C(N)=O | 66.8 | 6.3% | 60.3% |  | 
CCCC[C@H](NC(=O)[C@H](CCCCN)NC(=O)[C@H](CCCNC(=N)N)NC(=O)CN1C(=O)/C(=C/c2ccc(OC)c(OC)c2)SC1=S)C(N)=O | 46.5 | 13.8% | 30.2% |  | 
N=C(N)NCCC[C@H](NC(=O)c1ccc(/C=C2\SC(=O)N(Cc3ccccc3)C2=O)cc1)C(=O)N[C@@H](CCCCN)C(N)=O | 83.1 | inactive | 76.2% |  | 
O=C(O)c1ccc(/C=C2\SC(=O)N(Cc3ccccc3)C2=O)cc1 | 30.7 | 12.2% | 22.1% |  | 
CCCC[C@H](NC(=O)[C@H](CCCNC(=N)N)NC(=O)[C@H](CCCCN)NC(=O)c1ccc(/C=C2\SC(=O)N(Cc3ccccc3)C2=O)cc1)C(N)=O | 72.1 | 10.2% | 60.9% |  | 
CCCC[C@H](NC(=O)[C@H](CCCCN)NC(=O)[C@H](CCCNC(=N)N)NC(=O)c1ccc(/C=C2\SC(=S)N(c3ccc(F)cc3)C2=O)cc1)C(N)=O | 89.7 | 6.5% | 35.5% |  | 
N=C(N)NCCC[C@H](NC(=O)c1ccc(/C=C2\SC(=O)N(Cc3ccccc3)C2=O)cc1)C(N)=O | 32.4 | 13.2% | 16.9% |  | 
CCCC[C@H](NC(=O)[C@H](CCCC)NC(=O)[C@H](CCCNC(=N)N)NC(=O)c1ccc(/C=C2\SC(=O)N(Cc3ccccc3)C2=O)cc1)C(N)=O | 81.4 | 8.3% | 88.3% |  | 
CCCC[C@H](NC(=O)[C@H](CCCCN)NC(=O)[C@H](CCCNC(=N)N)NC(=O)CC1SC(=S)N(Cc2ccc(OC)cc2)C1=O)C(N)=O (stereo not given in full) | 23 | 76.8% | inactive |  | 30.3
CCCC[C@H](NC(=O)[C@H](CCCCN)NC(=O)[C@H](CCCNC(=N)N)NC(=O)[C@H](Cc1ccccc1)N1C(=O)/C(=C/c2ccc(OC)c(OC)c2)SC1=S)C(N)=O | 60.8 | 18.9% | 25% |  | > 50
CCCC[C@H](NC(=O)[C@H](CCCCN)NC(=O)[C@H](CCCNC(=N)N)NC(=O)c1cccc(/C=C2\SC(=S)NC2=O)c1)C(N)=O | 75.2 | 17.6% | 34.6% |  | > 50
CCCC[C@H](NC(=O)[C@H](CCCCN)NC(=O)[C@H](CCCNC(=N)N)NC(=O)c1ccc(/C=C2\NC(=S)N(Cc3ccccc3)C2=O)cc1)C(N)=O | 83.5 | 11.4% | 29.2% |  | 
CCCC[C@H](NC(=O)[C@H](CCCCN)NC(=O)[C@H](CCCNC(=N)N)NC(=O)c1ccc(/C=C2\NC(=S)N(c3ccccc3)C2=O)cc1)C(N)=O | 85.2 | 18% | 44.1% |  | 
CCCC[C@H](NC(=O)[C@H](CCCCN)NC(=O)[C@H](CCCCN)NC(=O)c1ccc(/C=C2\SC(=O)N(Cc3ccccc3)C2=O)cc1)C(N)=O | 83 | 16.7% | 36.9% |  | 

Second part, the compound after the results:

inhibition [1] [%] | inhibition [2] | inhibition [3] | Papp [4] [×10⁻⁶ cm/s] | EC50 [5] [µM] | SMILES
96.5 | 19% | 48.5% |  |  | CCCC[C@H](NC(=O)[C@H](CCCCN)NC(=O)[C@H](CCCNC(=N)N)NC(=O)c1ccc(/C=C2\SC(=O)N(CC)C2=O)cc1)C(N)=O
90 | 14.2% | 37.8% |  |  | CCCC[C@H](NC(=O)[C@H](CCCCN)NC(=O)[C@H](CCCNC(=N)N)NC(=O)c1ccc(/C=C2\SC(=S)N(c3ccccc3)C2=O)cc1)C(N)=O
93.2 | 12.5% | 33.2% |  |  | C=CCN1C(=O)S/C(=C\c2ccc(C(=O)N[C@@H](CCCNC(=N)N)C(=O)N[C@@H](CCCCN)C(=O)N[C@@H](CCCC)C(N)=O)cc2)C1=O
95 | 10.2% | 50.9% |  |  | CCCC[C@H](NC(=O)[C@H](CCCCN)NC(=O)[C@H](CCCNC(=N)N)NC(=O)c1ccc(/C=C2\SC(=S)N(c3ccc(C)cc3)C2=O)cc1)C(N)=O
95.9 | 11.8% | 26.5% |  | > 50 | CCCC[C@H](NC(=O)[C@H](CCCCN)NC(=O)[C@H](CCCNC(=N)N)NC(=O)c1ccc(/C=C2\SC(=O)N(CCO)C2=O)cc1)C(N)=O
94.2 | 11% | 52.7% |  |  | CCCC[C@H](NC(=O)[C@H](CCCCN)NC(=O)[C@H](CCCNC(=N)N)NC(=O)c1ccc(/C=C2\SC(=S)N(CCC)C2=O)cc1)C(N)=O
94.6 | 6.3% | 46.4% |  |  | CCCC[C@H](NC(=O)[C@H](CCCCN)NC(=O)[C@H](CCCNC(=N)N)NC(=O)c1ccc(/C=C2\SC(=S)N(C3CC3)C2=O)cc1)C(N)=O
89.3 | 22.8% | 22.4% |  |  | CCCC[C@H](NC(=O)[C@H](CCCCN)NC(=O)[C@H](CCCNC(=N)N)NC(=O)c1ccc(/C=C2\SC(=S)N(CCOC(C)=O)C2=O)cc1)C(N)=O
93.3 | 13.3% | 53.4% |  |  | CCCC[C@H](NC(=O)[C@H](CCCCN)NC(=O)[C@H](CCCNC(=N)N)NC(=O)c1ccc(/C=C2\SC(=S)N(CC3CCCO3)C2=O)cc1)C(N)=O (stereo not given in full)
94.4 | 12% | 63.7% |  |  | CCCC[C@H](NC(=O)[C@H](CCCCN)NC(=O)[C@H](CCCNC(=N)N)NC(=O)c1ccc(/C=C2\SC(=S)N(C(C)C)C2=O)cc1)C(N)=O
95.8 | 10.6% | 30.9% |  |  | CCCC[C@H](NC(=O)[C@H](CCCCN)NC(=O)[C@H](CCCNC(=N)N)NC(=O)c1ccc(/C=C2\SC(=O)N(C(C)C)C2=O)cc1)C(N)=O
90.3 | 12.9% | 28.4% |  | > 50 | CCCC[C@H](NC(=O)[C@H](CCCCN)NC(=O)[C@H](CCCNC(=N)N)NC(=O)c1ccc(/C=C2\SC(=S)N(CCO)C2=O)cc1)C(N)=O
93.4 | 13.6% | 45.4% |  |  | CCCC[C@H](NC(=O)[C@H](CCCCN)NC(=O)[C@H](CCCNC(=N)N)NC(=O)c1ccc(/C=C2\SC(=S)N(CC)C2=O)cc1)C(N)=O
94.5 | inactive | 33.6% |  |  | CCCC[C@H](NC(=O)[C@H](CCCCN)NC(=O)[C@H](CCCNC(=N)N)NC(=O)c1ccc(/C=C2\SC(=O)N(CCC)C2=O)cc1)C(N)=O
